According to ChEMBL document CHEMBL3774359, “Synthesis of benzofuran derivatives as selective inhibitors of tissue-nonspecific alkaline phosphatase: effects on cell toxicity and osteoblast-induced mineralization” (Bioorg Med Chem Lett, 2016):
Activity calls are given as the source filed them. No cut-off for these calls is given here.

What was measured:
[1] = molecular target: T1, Intestinal-type alkaline phosphatase (Bos taurus, UniProt P19111); test: Inhibition of bovine intestinal alkaline phosphatase using para-nitrophenylphosphate as substrate preincubated for 10 mins at pH 7.8 followed by substrate addition
[2] = Inhibition of porcine kidney TNAP using para-nitrophenylphosphate as substrate preincubated for 10 mins at pH 7.8 followed by substrate addition
[3] = molecular target: T2, Alkaline phosphatase, placental type (Homo sapiens, UniProt P05187); test: Inhibition of human placental alkaline phosphatase using para-nitrophenylphosphate as substrate preincubated for 10 mins at pH 7.8 followed by substrate addition
[4] = Inhibition of porcine kidney TNAP using para-nitrophenylphosphate as substrate preincubated for 10 mins at pH 10.4 followed by substrate addition
[5] = molecular target: T1, Intestinal-type alkaline phosphatase; test: Inhibition of bovine intestinal alkaline phosphatase using para-nitrophenylphosphate as substrate preincubated for 10 mins at pH 10.4 followed by substrate addition
[6] = molecular target: T2, Alkaline phosphatase, placental type; test: Inhibition of human placental alkaline phosphatase using para-nitrophenylphosphate as substrate preincubated for 10 mins at pH 10.4 followed by substrate addition
[7] = molecular target: T3, Alkaline phosphatase, tissue-nonspecific isozyme (Mus musculus) (UniProt P09242); conditions: C57BL/6J, 10 to 40 uM
T3 sequence (whole entry): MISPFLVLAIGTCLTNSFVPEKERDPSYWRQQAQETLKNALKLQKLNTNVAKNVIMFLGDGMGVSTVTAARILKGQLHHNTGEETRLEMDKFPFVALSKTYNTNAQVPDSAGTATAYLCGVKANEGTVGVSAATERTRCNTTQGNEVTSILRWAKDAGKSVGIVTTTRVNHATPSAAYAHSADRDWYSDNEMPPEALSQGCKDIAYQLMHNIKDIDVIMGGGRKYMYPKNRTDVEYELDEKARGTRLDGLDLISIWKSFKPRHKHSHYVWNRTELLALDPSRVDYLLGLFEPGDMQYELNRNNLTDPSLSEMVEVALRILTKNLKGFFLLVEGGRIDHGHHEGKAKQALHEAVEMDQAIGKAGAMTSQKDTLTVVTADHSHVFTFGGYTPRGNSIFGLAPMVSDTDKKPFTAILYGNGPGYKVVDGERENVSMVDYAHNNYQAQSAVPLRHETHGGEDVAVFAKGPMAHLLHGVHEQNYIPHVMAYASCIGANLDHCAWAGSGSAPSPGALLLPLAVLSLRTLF

[8] = Inhibition of porcine kidney TNAP using para-nitrophenylphosphate as substrate preincubated for 10 mins at pH 7.8 followed by substrate addition; design: species or system Sus scrofa
Sus scrofa = organism: Sus scrofa; test: Uncompetitive inhibition of porcine kidney TNAP using para-nitrophenylphosphate as substrate preincubated for 10 mins at pH 7.8 to 10.4 followed by substrate addition
[9] = Cytotoxicity against mouse primary osteoblasts assessed as reduction in cell viability at 10 to 40 uM after 3 days by MTT assay; assay type: cell-based; conditions: osteoblast, 72 h
Outline: (§1)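 Cells (human osteoblast-like Saos-2 and MG63, mouse vascular smooth muscle line MOVAS-1, mouse primary osteoblasts) were incubated with or without inhibitor for 3 days. Viability was read by MTT assay.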

[10] = molecular target: T4, Alkaline phosphatase, tissue-nonspecific isozyme (Homo sapiens) (UniProt P05186); test: Inhibition of TNAP in human Saos2 cells assessed as reduction of ascorbic acid and beta-glycerophosphate-induced mineralization at 20 to 40 uM after 6 days by alizarin red-s staining based assay; assay type: cell-based; conditions: SAOS-2
T4 sequence (whole entry): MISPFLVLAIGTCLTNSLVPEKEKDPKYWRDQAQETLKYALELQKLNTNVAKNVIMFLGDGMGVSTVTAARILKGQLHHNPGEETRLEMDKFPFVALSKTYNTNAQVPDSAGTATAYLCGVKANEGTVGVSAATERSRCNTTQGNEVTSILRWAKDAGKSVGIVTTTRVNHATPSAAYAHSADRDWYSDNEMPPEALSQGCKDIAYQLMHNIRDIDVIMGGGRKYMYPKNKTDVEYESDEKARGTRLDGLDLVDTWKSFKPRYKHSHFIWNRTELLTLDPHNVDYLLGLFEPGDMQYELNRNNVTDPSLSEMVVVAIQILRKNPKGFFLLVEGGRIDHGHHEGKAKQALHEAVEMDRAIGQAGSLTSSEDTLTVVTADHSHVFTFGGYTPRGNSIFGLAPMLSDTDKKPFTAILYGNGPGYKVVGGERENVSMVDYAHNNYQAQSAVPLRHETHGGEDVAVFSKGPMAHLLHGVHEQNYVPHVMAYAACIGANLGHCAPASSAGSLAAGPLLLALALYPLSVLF
Outline: (§2)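 Saos-2 cells and mouse primary osteoblasts received ascorbic acid plus β-glycerophosphate to stimulate differentiation and mineralization, with or without inhibitor. Mineral was quantified by Alizarin Red-S staining and expressed as percent of a control containing DMSO 0.1% (mL:mL) without inhibitor. Experiments were repeated in triplicate for each inhibitor (n = 9).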

[11] = molecular target: T3, Alkaline phosphatase, tissue-nonspecific isozyme (Mus musculus); test: Inhibition of TNAP in C57BL/6J mouse primary osteoblasts assessed as reduction of ascorbic acid and beta-glycerophosphate-induced mineralization at 10 uM after 6 days by alizarin red-s staining based assay relative to control; outline: as §2
[12] = Cytotoxicity against human MG63 cells assessed as reduction in cell viability at 10 to 40 uM after 3 days by MTT assay; assay type: cell-based; conditions: mg-63, 72 h; outline: as §1
[13] = Cytotoxicity against human Saos2 cells assessed as reduction in cell viability at 10 to 40 uM after 3 days by MTT assay; assay type: cell-based; conditions: saos-2, 72 h; outline: as §1
[14] = Cytotoxicity against mouse MOVAS1 cells assessed as reduction in cell viability at 10 to 40 uM after 3 days by MTT assay; assay type: cell-based; conditions: movas1, 72 h; outline: as §1

T1 sequence (P19111 whole entry): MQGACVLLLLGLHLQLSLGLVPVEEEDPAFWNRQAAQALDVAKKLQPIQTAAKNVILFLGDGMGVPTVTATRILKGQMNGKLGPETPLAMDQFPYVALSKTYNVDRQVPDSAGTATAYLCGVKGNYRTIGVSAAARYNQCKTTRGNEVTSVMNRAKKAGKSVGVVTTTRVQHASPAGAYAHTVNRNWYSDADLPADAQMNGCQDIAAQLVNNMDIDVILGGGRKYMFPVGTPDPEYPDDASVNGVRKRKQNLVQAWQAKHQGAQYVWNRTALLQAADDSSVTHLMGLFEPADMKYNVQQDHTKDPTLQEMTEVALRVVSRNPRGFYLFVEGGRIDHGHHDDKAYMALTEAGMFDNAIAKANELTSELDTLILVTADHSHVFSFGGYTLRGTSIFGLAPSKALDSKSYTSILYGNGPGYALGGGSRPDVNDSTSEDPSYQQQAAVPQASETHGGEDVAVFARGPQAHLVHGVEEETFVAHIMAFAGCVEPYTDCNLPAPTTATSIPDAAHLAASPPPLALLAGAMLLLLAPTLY
T2 sequence (P05187 whole entry): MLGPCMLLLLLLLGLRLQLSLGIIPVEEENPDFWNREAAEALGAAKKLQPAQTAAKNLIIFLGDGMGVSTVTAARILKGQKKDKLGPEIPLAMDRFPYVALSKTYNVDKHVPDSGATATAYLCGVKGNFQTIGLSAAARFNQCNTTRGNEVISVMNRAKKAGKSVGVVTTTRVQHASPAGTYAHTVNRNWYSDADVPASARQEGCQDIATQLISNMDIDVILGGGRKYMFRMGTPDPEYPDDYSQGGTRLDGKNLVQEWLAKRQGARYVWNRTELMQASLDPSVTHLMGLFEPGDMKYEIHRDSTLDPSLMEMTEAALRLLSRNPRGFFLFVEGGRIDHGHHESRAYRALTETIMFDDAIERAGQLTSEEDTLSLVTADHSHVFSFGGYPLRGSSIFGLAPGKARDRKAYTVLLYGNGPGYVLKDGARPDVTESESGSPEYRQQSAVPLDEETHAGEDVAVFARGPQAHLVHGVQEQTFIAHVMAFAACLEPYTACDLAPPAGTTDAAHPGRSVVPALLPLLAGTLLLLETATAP

Row | IC50 [1] | IC50 [2] | IC50 [3] | IC50 [4] | IC50 [5] | IC50 [6] | inhibition [7] | Ki [8] | inhibition (Sus scrofa) | inhibition [10] | inhibition [11] | SMILES | Activity [9] | Activity [12] | Activity [13] | Activity [14]
1 | > 400 µM | 256 µM | > 400 µM | 41 µM | > 400 µM | > 400 µM | inactive | 47 µM |  |  |  | c1ccc([C@H]2CN3CCSC3=N2)cc1 [LEVAMISOLE] |  |  |  | 
2 | > 400 µM | 124 µM | > 400 µM | 28 µM | > 400 µM | > 400 µM |  | 32 µM | Active | Active | 20% | C1=CN2CC(c3cc4ccccc4o3)N=C2S1 (centres undefined) | Non-toxic | Non-toxic | Non-toxic | Non-toxic
3 | > 400 µM | > 400 µM | > 400 µM | > 400 µM | > 400 µM | > 400 µM |  |  |  |  |  | N=c1sccn1CC(O)c1cc2ccccc2o1 (centres undefined) |  |  |  | 
4 | > 400 µM | > 400 µM | > 400 µM | > 400 µM | > 400 µM | > 400 µM |  |  |  |  |  | N=c1sccn1CC(=O)c1cc2ccccc2o1 |  |  |  | 
